Assay results taken from ChEMBL document CHEMBL1154223, “Oxygenated lignans from the fruits of Schisandra arisanensis” (2009).

Assays:
Format in all cases: functional
[1] = system: PBMC; assay: Inhibition of 5 ug/ml PHA-stimulated human PBMC proliferation assessed as [3H]thymidine uptake at 100 uM after 3 days by scintillation counting
Method in brief: (§1)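 Human PBMC at 2 × 10^6 cells/mL were plated with or without PHA and exposed to test compound at 100 µM. Cultures were kept at 37 °C in humidified 5% CO2-air for 3 days, then pulsed with tritiated thymidine at 1 µCi/well for 16 h. Cells were harvested onto glass fiber filters, and radioactivity was counted by scintillation. Results are given as % inhibition.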

[2] = system: PBMC; assay: Inhibition of human PBMC proliferation assessed as [3H]thymidine uptake at 100 uM after 3 days by scintillation counting; method in brief: as §1
[3] = system: PBMC; assay: Inhibition of 0.2 ug/ml PHA-stimulated human PBMC proliferation assessed as [3H]thymidine uptake at 100 uM after 3 days by scintillation counting; method in brief: as §1
[4] = system: PBMC; assay: Inhibition of 5 ug/ml PHA-stimulated human PBMC proliferation assessed as [3H]thymidine uptake at 5 uM after 3 days by scintillation counting
[5] = system: PBMC; assay: Inhibition of human PBMC proliferation assessed as [3H]thymidine uptake at 5 uM after 3 days by scintillation counting

| Compound | inhibition (INH) [1] [%] | inhibition at 100 µM [2] [%] | inhibition (INH) [3] [%] | inhibition (INH) [4] [%] | inhibition at 5 µM [5] [%] |
| --- | --- | --- | --- | --- | --- |
| C/C=C(/C)C(=O)O[C@H]1c2cc(OC)c(OC)c(OC)c2-c2c(cc(O)c(OC)c2OC)C[C@@H](C)[C@@]1(C)O | 44.3 | 44.5 | 67 |  |  |
| COc1cc([C@@H]2c3cc(OC)c(OC)cc3C(=O)[C@@H](C)[C@H]2C)ccc1O | 95.6 | 61 | 82.7 |  |  |
| C/C=C(/C)C(=O)O[C@H]1c2cc3c(c(OC)c2-c2c(cc(OC)c(OC)c2O)C[C@H](C)[C@]1(C)O)OCO3 | 14.6 | 12.7 | 16.4 |  |  |
| CC=C(C)C(=O)O[C@H]1c2cc3c(c(OC)c2-c2c(cc(OC)c(OC)c2OC)C[C@H](C)[C@]1(C)O)OCO3 | 58.9 | 36.1 | 75.2 |  |  |
| C/C=C(/C)C(=O)O[C@H]1c2cc(OC)c(OC)c(O)c2-c2c(cc3c(c2OC)OCO3)C[C@@H](C)[C@@]1(C)O | 66.6 | 47 | 74 |  |  |
| COc1cc2c(c(O)c1OC)-c1c(cc(O)c(OC)c1OC)C[C@H](C)[C@H](C)C2 [ARISANSCHININ F] | 92.9 | 58.5 | 81.7 |  |  |
| COc1cc2c(c(O)c1OC)-c1c(cc(O)c(OC)c1OC)C[C@@H](C)[C@@H](C)C2 [ARISANSCHININ G] | 92.5 | 54.7 | 76.3 |  |  |
| COc1cc([C@@H]2c3cc(OC)c(O)cc3C(=O)[C@@H](C)[C@H]2C)ccc1O [ARISANTETRALONE A] | 91.9 | 59.7 | 78.1 |  |  |
| COc1cc([C@@H]2c3cc(O)c(OC)cc3C(=O)[C@@H](C)[C@H]2C)ccc1O [ARISANTETRALONE B] | 90.8 | 56.9 | 75.3 |  |  |
| COc1cc2c(cc1O)C(=O)[C@@H](C)[C@@H](C)[C@@H]2c1ccc(OC)c(OC)c1 [ARISANTETRALONE C] | 89.3 | 54.1 | 76.3 |  |  |
| COc1cc2c(cc1O)C(=O)[C@H](C)[C@@H](C)[C@@H]2c1ccc(OC)c(OC)c1 [ARISANTETRALONE D] | 83.9 | 34.1 | 70.1 |  |  |
| C/C=C/C[C@@H](C)[C@@H](O)[C@H]1C(=O)N[C@@H](CC)C(=O)N(C)CC(=O)N(C)[C@@H](CC(C)C)C(=O)N[C@@H](C(C)C)C(=O)N(C)[C@@H](CC(C)C)C(=O)N[C@@H](C)C(=O)N[C@H](C)C(=O)N(C)[C@@H](CC(C)C)C(=O)N(C)[C@@H](CC(C)C)C(=O)N(C)[C@@H](C(C)C)C(=O)N1C [CYCLOSPORINE] |  |  |  | 89.9 | 25.5 |
| COc1cc2c(c(OC)c1OC)-c1c(cc3c(c1OC)OCO3)[C@H](OC(=O)c1ccccc1)[C@@](C)(O)[C@@H](C)C2 [GOMISIN G] | 88.6 | 46.2 | 75.8 |  |  |
| COc1cc(C[C@@H](C)[C@@H](C)Cc2cc(O)c(OC)c(OC)c2)cc(O)c1OC [PREGOMISIN] | 95.6 | 63.9 | 83 |  |  |
| COc1cc2c(c(O)c1OC)-c1c(cc(OC)c(OC)c1OC)C[C@@H](C)[C@@H](C)C2 [SCHISANHENOL] | 76 | 60.8 | 80.1 |  |  |
